Measured values collected from several papers.
Compare with care: the assays were run in different laboratories.
Cell line: Jurkat
Read-out: cell growth or viability

CCCCCC/C=C1\CC2C=CC=CC1C2C1CCCCC1=O (stereo not drawn)  IC50 (flow cytometry): 29 nM
COCCOCOc1cc(O)c(-c2cc(-c3ccc(C(=O)O)cc3)no2)cc1C12CC3CC(CC(C3)C1)C2  IC50 (ATP luminescence; 24 h): 1950 nM
CCCCCCCCC1=CC2C=CC=CC1C2C1CCCCC1=O (stereo not drawn)  IC50 (flow cytometry): 79 nM
CC(=O)O[C@H](C)C(=O)CCCCCCC(=O)Nc1ccccc1  IC50 (thymidine uptake): > 100000 nM
CC[C@]1(O)C[C@H]2CN(CCc3c([nH]c4ccccc34)[C@@](C(=O)OC)(c3cc4c(cc3OC)N(C=O)[C@H]3[C@@](O)(C(=O)OC)[C@H](OC(C)=O)[C@]5(CC)C=CCN6CC[C@]43[C@@H]65)C2)C1  IC50 (MTT): 1.1 nM
COc1ccc(/C=C\c2cc(OC)c(OC)c(OC)c2)cc1O  IC50: 5 nM
O=C1CCCCC1C1C2C=CC=CC1C(C1CC1)=C2 (stereo not drawn)  IC50 (flow cytometry): 39 nM
CC(=O)O[C@H]1C(=O)[C@@]2(C)[C@H]([C@H](OC(=O)c3ccccc3)[C@]3(O)C[C@H](OC(=O)[C@H](O)[C@@H](NC(=O)c4ccccc4)c4ccccc4)C(C)=C1C3(C)C)[C@]1(OC(C)=O)CO[C@@H]1C[C@@H]2O  IC50 (72 h): 2.8 nM
CCCCN(Cc1ccc(C(=O)NO)cc1)C(=O)Nc1ccccc1  IC50 (ATP luminescence; 72 h): 7410 nM
COCCOCOc1ccc(C(=O)/C=C/c2ccc(C(=O)O)cc2)cc1C12CC3CC(CC(C3)C1)C2  IC50 (ATP luminescence; 24 h): 1800 nM
CCCON(Cc1ccc(C(=O)NO)cc1)C(=O)Nc1ccccc1  IC50 (ATP luminescence; 72 h): 7090 nM
COc1cccc2c1C(=O)c1c(O)c3c(c(O)c1C2=O)C[C@@](O)(C(=O)CO)C[C@@H]3O[C@H]1C[C@H](N)[C@H](O)[C@H](C)O1  IC50 (MTT; 48 h): 2.5 µg/mL
C[C@@H](O)C(=O)CCCCCCC(=O)Nc1ccccc1  IC50 (thymidine uptake): 92000 nM
O=C1CCCCC1C1C2C=CC=CC1/C(=C/Cc1ccccc1)C2 (stereo not drawn)  IC50 (flow cytometry): 61 nM
COc1cc(/C=C/C(=O)CC(=O)/C=C/c2ccc(O)c(OC)c2)ccc1O  IC50 (MTT; 48 h): 28.9 µg/mL
